# Cneo AK release: Cryptococcus neoformans cell lysis inducers, primary screen, AK release luminescence, single concentration | C. neoformans lysis, adenylate kinase release luminescence, 4 h; normalised: neutral wells 0, clomiphene wells 100 | lysis activity, % at 15 µM | 360,000 compounds, 0.2% hits;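 active = mean lysis activity across replicates of at least 80%, whatever share of replicates individually reach that level; inactive = mean lysis activity below 80%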
#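 Assay system: log-phase C. neoformans yeast / Quantity: yeast cell density of 5 × 10^6 cells/mL / Medium: fresh YPD growth medium / Compound: single dose / Timing: static 4 h at 37 °C with compound, 1 h detection / Measured by: adenylate kinase release luminescence / Read-out: lysis from increased AK signal / Benchmarks: Clomiphene as positive lysis control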
# CDK5 p35 inh: inhibitors of human CDK5/p35 kinase, primary screen, biochemical, single concentration | Cyclin-dependent kinase 5 (Homo sapiens) + Cyclin-dependent kinase 5 activator 1 (Homo … | Recombinant CDK5/p35, ADP-Glo luminescence, 60 min | inhibition, % at 10 µM | 330,000 compounds, 0.01% hits | AID 488839, 2010;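 active = highest replicate inhibition of at least 50% and at least 75% of replicates reaching 50%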
# dFosB activator: activators of delta FosB homodimer, primary screen, biochemical, fluorescence polarization, TAMRA-CDK5 oligo, single point; activation, % at 25 µM; 340,000 compounds, 0.99% hits; Protein FosB (Mus musculus), P13346; purified delta FosB; percent of positive-control signal above neutral wells; AID 493131, 2011;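 active = mean activation above about 17%, with every replicate also reaching it, limit read from the data, passing the limit was not always enough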
# Target sequence (P13346 whole entry, looked up): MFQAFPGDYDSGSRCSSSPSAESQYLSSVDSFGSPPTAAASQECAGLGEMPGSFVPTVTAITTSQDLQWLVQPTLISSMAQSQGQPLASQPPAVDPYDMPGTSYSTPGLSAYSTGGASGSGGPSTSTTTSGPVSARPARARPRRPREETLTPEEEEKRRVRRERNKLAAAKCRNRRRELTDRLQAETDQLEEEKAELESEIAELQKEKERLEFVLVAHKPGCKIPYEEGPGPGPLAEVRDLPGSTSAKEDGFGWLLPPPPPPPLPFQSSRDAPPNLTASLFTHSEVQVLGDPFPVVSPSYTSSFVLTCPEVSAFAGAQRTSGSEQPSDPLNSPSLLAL
# PAX8 inh HTS: inhibitors of PAX8-driven TPO luciferase reporter, primary screen, RMG-I cells, single concentration. AID 652154, 2013. SteadyGlo, 24 h. inhibition, % at 12.6 µM. 360,000 compounds, 1.2% hits;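 active = mean replicate inhibition at least 60% with every replicate also reaching 60%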;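 also: luciferase light reporting Pax8 driven TPO promoter activity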
# INS-1E GSIS act: GLuc luminescence reporter in INS-1E cells, primary screen for activators of glucose-dependent secretion of insulin; INS-1E GLuc reporter insulin secretion, 2-3 h; activation, % at 16.6 µM; 370,000 compounds, 0.61% hits;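 active = lowest replicate activation of at least 40%, so every replicate reaches that level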
# Env fusion inh: inhibitors of HIV-1 Env-driven cell-cell fusion, primary screen, HeLa-JRFL effector, CEM21 target cells, luciferase. 360,000 compounds, 1.1% hits. AID 651610, 2012. inhibition, % at 12.3 µM;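 active = mean replicate inhibition score of at least 50 and every replicate individually at or above 50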
# A number is an active result; - = inactive; ? = inconclusive; . = no result shown; [ ] = another dose, or the depositor's remark. Shown are actives, neighbours in structure and some others; about 2.9% of the full set was active somewhere.
SMILES,Cneo AK release,CDK5 p35 inh,dFosB activator,PAX8 inh HTS,INS-1E GSIS act,Env fusion inh
O=C(COC(=O)c1c2c(nc3ccccc13)CCN(Cc1ccccc1)C2)Nc1c(F)cccc1F,-,-,-,73,-,-
CC(C)(C)c1nc[nH]c(=O)c1Br,-,-,-,-,-,.
COc1cc2sc3ccc(C#Cc4ccc(N)cc4)cc3c(=O)c2cc1OC,-,-,-,-,58,-
O=C1CC(c2cccc([N+](=O)[O-])c2)c2ccc3ccccc3c2N1 (configuration not stated),-,-,-,.,.,93.1
CCC(=O)N(C)C[C@@H]1Oc2ncc(/C=C/c3ccccc3)cc2C(=O)N([C@H](C)CO)C[C@H]1C,-,.,.,.,-,-
COc1ccc2c3c([nH]c2c1)[C@H](CO)N(Cc1ccncc1)CC31CCN(CC2CCOCC2)CC1,.,.,.,-,-,.
O=C(C[C@H]1C[C@@H]2c3cc(NC(=O)Nc4ccc(C(F)(F)F)cc4)ccc3O[C@@H]2[C@@H](CO)O1)NCc1ccc2c(c1)OCO2,-,.,.,65,-,-
COc1ccc(-c2sc3cc4c(cc3c2C#CC2(N)CCCCC2)OCO4)cc1,-,-,66.8,-,.,-
CCCC(=O)Nc1ccc2c(c1)OC[C@H](C)N(Cc1ccncc1)C[C@@H](C)[C@@H](OC)CN(C)C2=O,-,.,.,.,-,-
CCCCNC(=O)C1(C)CCC(=O)N1C1CCN(Cc2ccccc2)CC1 (configuration not stated),-,.,.,-,-,64
O=[N+]([O-])c1cccc(N=Nc2ccc(O)cc2O)c1,-,-,-,81,-,-
O=C(C[C@H]1C=C[C@H](NC(=O)CN2CCOCC2)[C@@H](CO)O1)NC1CCC1,-,.,.,-,-,-
CCCN1[C@@H]2c3ccc(-c4ccccc4F)c(=O)n3C[C@H]1[C@H](CO)[C@H]2C(=O)NCc1ccccn1,.,.,.,-,-,.
O=C(OCC(=O)N1CCN(C(=O)c2ccco2)CC1)c1cccc(S(=O)(=O)N2CCc3ccccc32)c1,-,-,-,101,-,-
COc1ccc(-n2c(-c3ccccc3)c[n+]3c2CCC3)cc1,-,-,-,-,.,-
COc1ccc(/C=C2\SC(=N)N(c3ccc(F)cc3)C2=O)cc1OC,.,-,45,-,-,-
CCOC(=O)SC1=N/C(=C\c2ccc(N(C)C)cc2)C(=O)S1,.,-,-,.,-,.
O=C(CSc1nc(-c2ccccc2)c(-c2ccccc2)[nH]1)N1CCN(S(=O)(=O)c2ccccc2)CC1,-,-,-,-,.,84
CO[C@H]1CN(C)C(=O)c2cc(NC(=O)Nc3ccccc3F)ccc2OC[C@H](C)N(CC2CC2)C[C@H]1C,-,.,.,-,-,.
COc1ccc(CCNC(=O)COC(=O)c2cccs2)cc1OC,-,-,-,-,-,-
CC(C)NC(=O)Nc1ccc2c(c1)C(=O)N([C@@H](C)CO)C[C@H](C)[C@H](CN(C)S(=O)(=O)c1cn(C)cn1)OCCCC[C@@H](C)O2,-,.,.,-,-,-
CC(C)NC(=O)N[C@@H]1C=C[C@@H](CC(=O)NCc2ccc(Oc3ccccc3)cc2)O[C@H]1CO,-,.,.,-,-,-
NCCNc1ccc(C(=O)N2c3ccccc3Sc3ccccc32)cc1[N+](=O)[O-],-,-,54,-,.,-
O=C1C=CC(O)(c2cc(=O)c3c(O)cc(O)cc3o2)C=C1,-,-,-,89,-,-
C[C@@H]1CN([C@@H](C)CO)C(=O)Cc2cc(NS(=O)(=O)c3cccs3)ccc2O[C@H]1CN(C)Cc1ccc(Cl)c(Cl)c1,-,.,.,.,-,61[16.7 µM]
SMILES,Cneo AK release,CDK5 p35 inh,dFosB activator,PAX8 inh HTS,INS-1E GSIS act,Env fusion inh
COCC#Cc1cnc2c(c1)C(=O)N([C@H](C)CO)C[C@@H](C)[C@@H](CN(C)C(=O)Nc1ccccc1OC)O2,-,.,.,-,-,-
Cc1noc(C)c1NC(=O)Nc1cccc2c1O[C@H](CN(C)S(=O)(=O)c1cn(C)cn1)[C@@H](C)CN([C@H](C)CO)C2=O,-,-,-,-,-,-
O=C(Nc1nc(-c2ccccn2)cs1)c1cccc(S(=O)(=O)N2CCOCC2)c1,-,-,-,81.1,-,.
C[C@H]1[C@@H](c2ccccc2)Oc2c(Cl)cccc2S(=O)(=O)N1C,.,.,.,-,121.9,-
N#Cc1ccc(NC(=O)COC(=O)C2CCC2)cc1,-,.,.,113,.,?
O=C(C[C@@H]1CC[C@H]2[C@@H](COC[C@H](O)CN2Cc2ccc(Oc3ccccc3)cc2)O1)Nc1nccs1,88.1,.,.,65.9,-,-
Cc1cc2ccccn2c1C(=O)c1ccc([N+](=O)[O-])o1,-,-,-,73,-,-
CO[C@H]1CN(C)C(=O)c2cc(NC(=O)C3CCC3)ccc2OC[C@H](C)NC[C@H]1C,-,.,.,-,-,.
COc1ccc(-c2ccc(C(C)=O)cc2)cc1[C@H]1[C@H]2C=CC[C@@H](C)[C@@H]2C(=O)N1Cc1ccccc1,-,-,-,-,-,-
Cc1ccc(S(=O)(=O)N2CCCCC2)cc1NC(=O)Cn1ncc(Cl)c(Cl)c1=O,-,-,-,99,-,-
CCCNC(=O)C[C@H]1CC[C@H]2[C@H](COc3ccc(NC(=O)c4cccc(Cl)c4)cc3C(=O)N2C)O1,.,.,.,-,-,.
COc1cc(/C=C2\SC(=S)N(NC(=O)c3ccc(O)c(OC)c3)C2=O)ccc1O,-,-,?,-,-,-
O=C(N/N=C/c1ccc(Cl)cc1Cl)Nc1ccccc1,-,-,-,.,42,-
CN(C)CC(=O)Nc1ccc2c(c1)[C@H]1C[C@@H](CC(=O)NCc3ccc4c(c3)OCO4)O[C@@H](CO)[C@H]1O2,-,.,.,-,-,-
CO[C@@H]1CN(C)C(=O)c2cc(NC(=O)c3cnccn3)ccc2OC[C@H](C)N(C)C[C@@H]1C,-,.,.,.,-,-
CCNC(=O)C[C@@H]1CC[C@H](NC(=O)NC2CCCCC2)[C@@H](CO)O1,-,.,.,-,-,-
COc1ccccc1NC(=O)c1cc2cc(Br)ccc2cc1O,.,-,-,?,-,57
CC(C)(C)OC(=O)NCCCC[C@H](NC(=O)c1[nH]cnc1C(=O)Nc1ccc(CNC(=O)OC(C)(C)C)cc1)C(=O)OC(C)(C)C,.,.,.,110,-,72
C[C@@H]1CN([C@H](C)CO)C(=O)c2cccc(NC(=O)Nc3ccccc3)c2O[C@@H]1CN(C)S(=O)(=O)c1cn(C)cn1,-,.,.,.,-,-

# From PubChem
